pIC50: −log10 of the molar value.
Legend:
MELK = MELK (Homo sapiens, UniProt Q14680); test: MELK kinase activity inhibition; assay type: biochemical; details: for change of MELK IC50 / activity relative to parent compound 6: weaker than 6 (higher IC50)
p53 = test: Western blot of p53 levels; assay type: cell-based
MDMX = test: Immunoblot of MDMX levels; assay type: cell-based; details: MDA-MB-231 cells, increasing concentration
In short: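 MDA-MB-231 cells (DMEM, 10% FBS, 37 °C, 5% CO2) were exposed to rising test compound concentrations. Whole-cell RIPA lysates with protease and phosphatase inhibitors were prepared, and 30 µg protein was resolved by 10% SDS-PAGE and moved to nitrocellulose. Blots were probed with primary antibody overnight at 4 °C, then with IRDye 800 anti-mouse or Alexa Fluor 680 anti-rabbit IgG for 1 h at RT. Bands were read by infrared imaging.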

JAK2 = JAK2 (Homo sapiens, UniProt O60674); test: JAK kinase activity, JAK2; assay type: biochemical
Chain of JAK2 (O60674 whole entry): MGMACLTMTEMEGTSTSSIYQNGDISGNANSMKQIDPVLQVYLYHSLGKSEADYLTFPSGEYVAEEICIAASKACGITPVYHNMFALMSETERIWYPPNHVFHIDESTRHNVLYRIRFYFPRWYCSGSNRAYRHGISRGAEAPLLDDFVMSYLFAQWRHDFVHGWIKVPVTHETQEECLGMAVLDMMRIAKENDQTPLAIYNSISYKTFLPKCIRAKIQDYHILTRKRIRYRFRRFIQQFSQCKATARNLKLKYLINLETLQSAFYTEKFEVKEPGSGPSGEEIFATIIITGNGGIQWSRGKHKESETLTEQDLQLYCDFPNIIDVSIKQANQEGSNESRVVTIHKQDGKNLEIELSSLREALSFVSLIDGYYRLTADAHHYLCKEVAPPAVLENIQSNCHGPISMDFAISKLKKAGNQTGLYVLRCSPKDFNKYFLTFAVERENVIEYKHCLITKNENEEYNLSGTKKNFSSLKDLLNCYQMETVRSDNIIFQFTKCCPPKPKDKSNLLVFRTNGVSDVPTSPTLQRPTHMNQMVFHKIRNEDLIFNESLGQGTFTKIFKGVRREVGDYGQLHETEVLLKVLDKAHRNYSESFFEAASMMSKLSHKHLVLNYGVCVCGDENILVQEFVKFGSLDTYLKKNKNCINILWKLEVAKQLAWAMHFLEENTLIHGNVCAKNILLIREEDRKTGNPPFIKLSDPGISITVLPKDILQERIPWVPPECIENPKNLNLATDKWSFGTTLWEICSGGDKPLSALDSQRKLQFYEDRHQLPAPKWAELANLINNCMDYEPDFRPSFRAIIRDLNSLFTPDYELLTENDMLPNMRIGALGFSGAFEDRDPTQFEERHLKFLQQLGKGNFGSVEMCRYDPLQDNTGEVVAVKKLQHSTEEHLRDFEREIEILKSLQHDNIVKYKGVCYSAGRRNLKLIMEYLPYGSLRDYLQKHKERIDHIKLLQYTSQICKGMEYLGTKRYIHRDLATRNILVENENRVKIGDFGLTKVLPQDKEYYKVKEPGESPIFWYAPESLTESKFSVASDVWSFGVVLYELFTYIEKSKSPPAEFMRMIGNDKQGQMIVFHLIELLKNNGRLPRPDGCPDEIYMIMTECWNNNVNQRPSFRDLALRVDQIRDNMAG

phospho Akt = test: Western blot of Akt phosphorylation; assay type: cell-based
JAK1 = JAK1 (Homo sapiens, UniProt P23458); test: JAK kinase activity, JAK1; assay type: biochemical
Chain of JAK1 (P23458 whole entry): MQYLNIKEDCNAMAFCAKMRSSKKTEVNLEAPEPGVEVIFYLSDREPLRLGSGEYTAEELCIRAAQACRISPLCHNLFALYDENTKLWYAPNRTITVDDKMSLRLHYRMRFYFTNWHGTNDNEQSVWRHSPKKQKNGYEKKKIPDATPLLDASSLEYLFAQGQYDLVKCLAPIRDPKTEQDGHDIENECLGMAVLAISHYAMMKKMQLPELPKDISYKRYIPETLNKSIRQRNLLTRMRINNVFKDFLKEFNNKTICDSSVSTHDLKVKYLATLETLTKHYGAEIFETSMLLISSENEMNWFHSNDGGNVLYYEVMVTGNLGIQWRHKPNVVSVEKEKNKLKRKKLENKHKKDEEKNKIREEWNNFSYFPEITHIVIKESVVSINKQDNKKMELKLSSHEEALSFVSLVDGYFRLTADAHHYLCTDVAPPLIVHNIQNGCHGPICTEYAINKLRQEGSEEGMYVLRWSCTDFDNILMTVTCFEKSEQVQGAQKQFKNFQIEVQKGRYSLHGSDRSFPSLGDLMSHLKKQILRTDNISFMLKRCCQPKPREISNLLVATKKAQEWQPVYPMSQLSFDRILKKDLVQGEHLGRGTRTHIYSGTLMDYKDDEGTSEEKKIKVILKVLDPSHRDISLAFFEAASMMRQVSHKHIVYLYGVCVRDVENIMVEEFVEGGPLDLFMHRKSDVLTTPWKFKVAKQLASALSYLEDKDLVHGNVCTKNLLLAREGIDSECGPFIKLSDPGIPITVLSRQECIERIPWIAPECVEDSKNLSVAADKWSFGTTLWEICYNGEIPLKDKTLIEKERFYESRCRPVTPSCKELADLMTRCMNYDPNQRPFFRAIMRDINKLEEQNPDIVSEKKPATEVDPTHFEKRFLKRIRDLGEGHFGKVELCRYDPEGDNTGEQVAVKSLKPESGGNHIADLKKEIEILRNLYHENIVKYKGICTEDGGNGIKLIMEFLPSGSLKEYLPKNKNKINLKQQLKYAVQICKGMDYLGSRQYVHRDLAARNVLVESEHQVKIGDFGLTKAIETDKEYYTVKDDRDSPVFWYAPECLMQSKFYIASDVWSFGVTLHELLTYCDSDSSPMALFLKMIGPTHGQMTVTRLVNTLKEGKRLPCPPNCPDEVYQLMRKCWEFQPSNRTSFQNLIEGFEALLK

survivin = test: Western blot of survivin levels; assay type: cell-based; details: sustained over 48 h
LC3B-II = test: Autophagy assay; assay type: cell-based; details: for LC3B-II levels: 4 h, 6 at 5 μM, BafA1 at 100 nM, versus DMSO
In short: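 MDA-MB-231 or MDA-MB-468 cells in DMEM with 10% FBS at 37 °C, 5% CO2, treated 4 h with test compound or DMSO vehicle. Hypoxia (1% O2) served as the autophagy positive control. Bafilomycin A1 (100 nM) was added 4 h before harvest. Cells were lysed in NP40 buffer with protease and phosphatase inhibitors, run on SDS-PAGE and transferred to PVDF. Blots were probed overnight at 4 °C with anti-LC3B (1:3000), then HRP secondary (1:10,000), with ECL detection of LC3B-I and LC3B-II.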

phospho STAT3 (Tyr705) = test: Western blot of STAT3 phosphorylation; assay type: cell-based
cyclin A2 = test: Western blot of cyclin A2 levels; assay type: cell-based; details: over 48 h
JAK3 = target: T1, JAK3 (Homo sapiens, UniProt P52333); test: JAK kinase activity, JAK3; assay type: biochemical
T1 sequence (P52333 1-1124): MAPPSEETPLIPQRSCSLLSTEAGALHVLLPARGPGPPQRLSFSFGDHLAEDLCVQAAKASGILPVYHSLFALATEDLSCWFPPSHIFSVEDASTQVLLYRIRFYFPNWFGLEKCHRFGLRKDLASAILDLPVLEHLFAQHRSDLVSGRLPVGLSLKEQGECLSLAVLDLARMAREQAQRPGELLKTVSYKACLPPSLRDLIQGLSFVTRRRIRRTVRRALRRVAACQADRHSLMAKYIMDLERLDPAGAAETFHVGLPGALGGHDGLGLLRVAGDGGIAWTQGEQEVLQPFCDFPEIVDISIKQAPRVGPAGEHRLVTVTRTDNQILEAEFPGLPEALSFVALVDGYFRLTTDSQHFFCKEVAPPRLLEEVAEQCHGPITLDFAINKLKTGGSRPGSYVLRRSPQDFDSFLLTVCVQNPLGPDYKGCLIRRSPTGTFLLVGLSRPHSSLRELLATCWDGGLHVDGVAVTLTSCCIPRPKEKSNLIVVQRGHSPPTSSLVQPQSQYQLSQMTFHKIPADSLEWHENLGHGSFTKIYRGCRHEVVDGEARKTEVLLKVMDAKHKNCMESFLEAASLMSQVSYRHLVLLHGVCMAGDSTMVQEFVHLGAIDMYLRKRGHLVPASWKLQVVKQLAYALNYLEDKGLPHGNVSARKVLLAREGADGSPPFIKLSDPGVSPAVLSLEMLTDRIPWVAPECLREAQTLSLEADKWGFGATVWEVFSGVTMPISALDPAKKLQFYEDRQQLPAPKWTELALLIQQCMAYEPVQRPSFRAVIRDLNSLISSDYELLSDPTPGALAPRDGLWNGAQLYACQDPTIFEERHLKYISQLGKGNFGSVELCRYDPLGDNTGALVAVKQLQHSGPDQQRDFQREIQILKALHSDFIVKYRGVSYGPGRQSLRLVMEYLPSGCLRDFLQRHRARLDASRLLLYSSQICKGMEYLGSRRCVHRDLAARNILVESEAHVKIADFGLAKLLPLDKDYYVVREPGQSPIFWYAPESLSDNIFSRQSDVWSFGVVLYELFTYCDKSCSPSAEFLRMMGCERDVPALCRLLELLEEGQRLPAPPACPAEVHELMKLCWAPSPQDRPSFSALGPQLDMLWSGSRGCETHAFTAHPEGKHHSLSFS

phospho p53 (Ser15) = test: Western blot of p53 Ser15 phosphorylation; assay type: cell-based; details: MDA-MB-468 cells, over 48 h
Bcl-XL = test: Western blot of Bcl-XL levels; assay type: cell-based
BMX/ETK = target: T2, BMX/ETK (Homo sapiens, UniProt P51813); test: Kinase panel IC50, BMX/ETK; assay type: biochemical
T2 sequence (P51813 1-675): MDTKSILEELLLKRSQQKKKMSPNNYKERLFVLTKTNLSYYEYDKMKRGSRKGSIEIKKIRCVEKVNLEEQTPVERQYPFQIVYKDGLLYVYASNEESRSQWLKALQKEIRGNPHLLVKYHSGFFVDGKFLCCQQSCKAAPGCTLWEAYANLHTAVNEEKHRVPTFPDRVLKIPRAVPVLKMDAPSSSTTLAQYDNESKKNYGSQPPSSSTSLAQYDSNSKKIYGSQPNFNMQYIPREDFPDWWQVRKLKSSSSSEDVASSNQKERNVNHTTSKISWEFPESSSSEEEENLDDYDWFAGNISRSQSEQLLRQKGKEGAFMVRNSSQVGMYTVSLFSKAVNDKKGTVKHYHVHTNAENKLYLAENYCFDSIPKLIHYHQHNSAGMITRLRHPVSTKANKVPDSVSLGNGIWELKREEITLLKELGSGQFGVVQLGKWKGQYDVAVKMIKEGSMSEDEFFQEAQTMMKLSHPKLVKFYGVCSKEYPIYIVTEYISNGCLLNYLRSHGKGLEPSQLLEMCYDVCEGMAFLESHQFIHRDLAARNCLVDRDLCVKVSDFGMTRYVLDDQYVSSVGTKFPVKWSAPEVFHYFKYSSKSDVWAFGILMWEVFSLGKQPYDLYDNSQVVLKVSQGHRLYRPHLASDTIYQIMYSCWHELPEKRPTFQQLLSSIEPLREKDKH

p21WAF1/CIP1 = test: Western blot of p21 levels; assay type: cell-based; details: 5 μM, from 4 h, sustained over 48 h

Chain of MELK (Q14680 whole entry): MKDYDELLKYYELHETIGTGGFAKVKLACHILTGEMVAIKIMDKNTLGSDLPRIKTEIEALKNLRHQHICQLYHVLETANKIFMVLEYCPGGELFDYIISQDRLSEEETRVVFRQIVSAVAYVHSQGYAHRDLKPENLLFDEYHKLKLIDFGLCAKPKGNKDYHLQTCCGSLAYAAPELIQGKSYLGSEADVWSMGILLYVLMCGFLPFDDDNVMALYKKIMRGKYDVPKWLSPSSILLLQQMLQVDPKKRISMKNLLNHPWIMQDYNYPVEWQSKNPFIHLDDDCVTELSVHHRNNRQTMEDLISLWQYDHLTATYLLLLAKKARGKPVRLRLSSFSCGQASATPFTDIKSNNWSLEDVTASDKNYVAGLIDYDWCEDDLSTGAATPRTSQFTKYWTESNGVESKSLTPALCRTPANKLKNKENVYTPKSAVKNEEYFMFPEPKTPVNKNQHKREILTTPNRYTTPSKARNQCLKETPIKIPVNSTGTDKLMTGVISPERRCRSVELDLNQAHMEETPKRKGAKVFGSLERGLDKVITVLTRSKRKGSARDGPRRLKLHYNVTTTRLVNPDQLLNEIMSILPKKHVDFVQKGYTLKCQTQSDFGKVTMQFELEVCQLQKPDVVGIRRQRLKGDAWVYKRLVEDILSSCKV

Nc1ccc2nc(/C=C/c3ccc(C(F)(F)F)cc3)nc(NCCCN3CCOCC3)c2c1 [Compound 20] was tested, and the “change of MELK IC50 / activity relative to parent compound 6” value (MELK) was “twofold reduction”.

CCN(CC)CCCCNc1nc(/C=C/c2c(Cl)cc(Cl)cc2Cl)nc2ccc(N)cc12 [Compound 18, (E)-N^4-(4-(diethylamino)butyl)-2-(2,4,6-trichlorostyryl) quinazoline-4,6-diamine] was tested, and the “change of MELK IC50 / activity relative to parent compound 6” value (MELK) was “little effect”.

With CCN(CC)CCCC(C)Nc1nc(/C=C/c2c(Cl)cc(Cl)cc2Cl)nc2ccc(N)cc12 (stereo not shown) [Compound 6, (E)-N^4-(5-(diethylamino)pentan-2-yl)-2-(2,4,6-trichlorostyryl) quinazoline-4,6-diamine] the p53 levels (p53; MDA-MB-231 cells) was “does not affect”, the p53 levels (p53; MDA-MB-468 cells, over 48 h) was “no effect” and the MDMX levels (MDMX) was “increase”. The “inhibition of JAK kinase activity (JAK2)” value (JAK2) was “lack of inhibition”, the Akt phosphorylation (phospho Akt) was “no effect” and the “inhibition of JAK kinase activity (JAK1)” value (JAK1) was “lack of inhibition”. The survivin level (survivin; MDA-MB-231 cells) was “down-regulation”, the survivin level (survivin; MDA-MB-468 cells) was “down-regulation” and the LC3B-II levels (LC3B-II; MDA-MB-231 cells) was “pronounced increase”. The LC3B-II levels (LC3B-II; MDA-MB-468 cells) was “pronounced increase”, the autophagic flux (LC3B-II; MDA-MB-468 or MDA-MB-231 cells, LC3B-II not further increased by co-treatment with BafA1) was “inhibiting autophagic flux” and the STAT3 phosphorylation (phospho STAT3 (Tyr705); MDA-MB-231 cells, levels recover more slowly) was “inhibited”. For the same molecule, the STAT3 phosphorylation (phospho STAT3 (Tyr705); MDA-MB-468 cells) was “inhibited”, the “STAT3 phosphorylation, time course” value (phospho STAT3 (Tyr705); MDA-MB-468 cells, at 4 h, levels restored after 8 h) was “completely inhibited” and the pIC50 (MELK) was about 6.00. For the same molecule, the “cyclin A2 level” value (cyclin A2; MDA-MB-231 cells) was “down-regulated”, the “cyclin A2 level” value (cyclin A2; MDA-MB-468 cells) was “down-regulated” and the “inhibition of JAK kinase activity (JAK3)” value (JAK3) was “lack of inhibition”. The “phosphorylation at Ser15 of p53” value (phospho p53 (Ser15)) was “inhibited”, the Bcl-XL expression (Bcl-XL; MDA-MB-231 cells) was “reduced expression” and the Bcl-XL expression (Bcl-XL; MDA-MB-468 cells) was “reduced expression”. For the same molecule, the pIC50 (BMX/ETK) was about 6.00, the p21WAF1/CIP1 level (p21WAF1/CIP1; MDA-MB-231 cells) was “up-regulated” and the p21WAF1/CIP1 level (p21WAF1/CIP1; MDA-MB-468 cells) was “up-regulated”.

In the case of CO/C1=C\C(C)=C\[C@@H](C)[C@@H](O)[C@@H](C)C/C(C)=C/C=C/[C@H](OC)[C@@H]([C@@H](C)[C@@H](O)[C@H](C)[C@@]2(O)C[C@@H](O)[C@H](C)[C@@H](C(C)C)O2)OC1=O [BafA1, Bafilomycin A1, reference compound], the LC3B-II levels (LC3B-II; MDA-MB-231 cells) was “more modest increase” and the LC3B-II levels (LC3B-II; MDA-MB-468 cells) was “substantial increase”.

Source: paper PMC6668347 (Bioorganic & medicinal chemistry, 2017)
